# Results as given in ChEMBL document CHEMBL3739273, “Synthesis, biological activity evaluation and molecular docking studies of novel coumarin substituted thiazolyl-3-aryl-pyrazole-4-carbaldehydes” (Bioorg Med Chem Lett, 2015).
# Active and inactive are the calls of the source. The rule behind the calls is not given here.
# What was measured:
# [1] = Anticancer activity against human DU145 cells assessed as cell viability after 48 hrs by MTT assay; type: functional, cell-based; conditions: DU-145, 48 h
# How it was run: (§1)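 MTT cytotoxicity assay in human DU-145 prostate, MCF-7 breast and HeLa cervical cancer cell lines. Doxorubicin was the reference drug.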
# MCF7 = assay: Anticancer activity against human MCF7 cells assessed as cell viability after 48 hrs by MTT assay; type: functional, cell-based; conditions: MCF7, 48 h; how it was run: as §1
# HeLa = assay: Anticancer activity against human HeLa cells assessed as cell viability after 48 hrs by MTT assay; type: functional, cell-based; how it was run: as §1
# Bacillus cereus [2] = assay: Antibacterial activity against Bacillus cereus ATCC 14579 assessed as growth inhibition at 100 ug/ml after 24 hrs by agar well diffusion method; type: functional
# How it was run: (§2)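 Agar well diffusion. Compounds were tested at 10, 20, 100, 200 and 300 µg/mL, and the zone of inhibition was measured in mm. Gentamycin sulfate was the reference drug.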
# Bacillus spizizenii [3] = assay: Antibacterial activity against Bacillus subtilis ATCC 6633 assessed as growth inhibition at 100 ug/ml after 24 hrs by agar well diffusion method; type: functional, organism-based; how it was run: as §2
# Proteus vulgaris [4] = assay: Antibacterial activity against Proteus vulgaris ATCC 13315 assessed as growth inhibition at 100 ug/ml after 24 hrs by agar well diffusion method; type: functional; how it was run: as §2
# Staphylococcus aureus [5] = assay: Antibacterial activity against methicillin-resistant Staphylococcus aureus NCTC 13616 assessed as growth inhibition at 100 ug/ml after 24 hrs by agar well diffusion method; type: functional, organism-based
# How it was run: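 Agar well diffusion assay with compounds applied to wells at several concentrations, including the 100 level reported here. The zone of inhibition was measured in mm. Gentamycin sulfate was the standard drug.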
# Klebsiella pneumoniae [6] = assay: Antibacterial activity against Klebsiella pneumoniae ATCC 43816 assessed as growth inhibition at 100 ug/ml after 24 hrs by agar well diffusion method; type: functional; how it was run: as §2
# Escherichia coli [7] = assay: Antibacterial activity against Escherichia coli ATCC 8739 assessed as growth inhibition at 100 ug/ml after 24 hrs by agar well diffusion method; type: functional; how it was run: as §2
# Escherichia coli [8] = assay: Antibacterial activity against Escherichia coli ATCC 8739 after 24 hrs by microtiter plate method; type: functional
# How it was run: (§3)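 Test concentrations reported in µg/mL. Gentamycin sulfate and ampicillin were the reference drugs.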
# Klebsiella pneumoniae [9] = assay: Antibacterial activity against Klebsiella pneumoniae ATCC 43816 after 24 hrs by microtiter plate method; type: functional; how it was run: as §3
# Proteus vulgaris [10] = assay: Antibacterial activity against Proteus vulgaris ATCC 13315 after 24 hrs by microtiter plate method; type: functional; how it was run: as §3
# Staphylococcus aureus [11] = assay: Antibacterial activity against methicillin-resistant Staphylococcus aureus NCTC 13616 after 24 hrs by microtiter plate method; type: functional
# Bacillus spizizenii [12] = assay: Antibacterial activity against Bacillus subtilis ATCC 6633 after 24 hrs by microtiter plate method; type: functional; how it was run: as §3
# Bacillus cereus [13] = assay: Antibacterial activity against Bacillus cereus ATCC 14579 after 24 hrs by microtiter plate method; type: functional; how it was run: as §3
# Escherichia coli [14] = assay: Bactericidal activity against Escherichia coli ATCC 8739 after 24 hrs; type: functional; conditions: for MBC: ATCC 8739, 24 h, read-out: MBC99.9
# How it was run: (§4)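 MBC determined by a standard MBC protocol alongside the MIC, with values in µg/mL. Gentamycin sulfate and ampicillin were the references.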
# Klebsiella pneumoniae [15] = assay: Bactericidal activity against Klebsiella pneumoniae ATCC 43816 after 24 hrs; type: functional; conditions: for MBC: ATCC 43816, 24 h, read-out: MBC99.9; how it was run: as §4
# Proteus vulgaris [16] = assay: Bactericidal activity against Proteus vulgaris ATCC 13315 after 24 hrs; type: functional; conditions: for MBC: ATCC 13315, 24 h, read-out: MBC99.9; how it was run: as §4
# Staphylococcus aureus [17] = assay: Bactericidal activity against methicillin-resistant Staphylococcus aureus NCTC 13616 after 24 hrs; type: functional; conditions: for MBC: NCTC 13616, 24 h, read-out: MBC99.9
# How it was run: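 MBC determined by a standard MBC protocol run alongside the MIC determination. Gentamycin sulfate and ampicillin served as reference drugs.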
# Bacillus spizizenii [18] = assay: Bactericidal activity against Bacillus subtilis ATCC 6633 after 24 hrs; type: functional; conditions: for MBC: ATCC 6633, 24 h, read-out: MBC99.9; how it was run: as §4
# Bacillus cereus [19] = assay: Bactericidal activity against Bacillus cereus ATCC 14579 after 24 hrs; type: functional; conditions: for MBC: ATCC 14579, 24 h, read-out: MBC99.9; how it was run: as §4
# Cytochrome P450 2A6 = biological target: T1, Cytochrome P450 2A6 (Homo sapiens, UniProt P11509); assay: Inhibition of human microsomal CYP2A6; type: ADME
# T1 sequence (P11509 whole entry): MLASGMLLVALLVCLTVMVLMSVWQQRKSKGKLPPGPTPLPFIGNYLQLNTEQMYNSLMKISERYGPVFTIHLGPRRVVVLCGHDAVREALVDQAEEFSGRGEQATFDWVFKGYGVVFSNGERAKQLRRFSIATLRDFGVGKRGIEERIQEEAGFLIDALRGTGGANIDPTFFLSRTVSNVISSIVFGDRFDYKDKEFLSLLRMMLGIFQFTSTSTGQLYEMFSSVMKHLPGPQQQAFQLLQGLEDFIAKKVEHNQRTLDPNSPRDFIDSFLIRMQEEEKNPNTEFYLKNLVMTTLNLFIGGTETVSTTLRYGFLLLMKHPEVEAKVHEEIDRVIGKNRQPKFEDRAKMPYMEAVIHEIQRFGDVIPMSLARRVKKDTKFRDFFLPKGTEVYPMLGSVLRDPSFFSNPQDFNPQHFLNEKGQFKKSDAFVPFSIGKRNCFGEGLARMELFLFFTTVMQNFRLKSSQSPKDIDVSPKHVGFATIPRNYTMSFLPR
# [20] = n-Octanol-phosphate buffer partition coefficient, log P of the compound at pH 7.4 after 30 mins by shake flask method; type: physicochemical
# How it was run: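 Shake-flask partition between n-octanol and 50 mM phosphate buffer, pH 7.4. P calculated and expressed as logP.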
Molecule,IC50 [1] [µM],IC50 (MCF7) [µM],IC50 (HeLa) [µM],growth inhibition (GI) (Bacillus cereus [2]),growth inhibition (GI) (Bacillus spizizenii [3]),growth inhibition (GI) (Proteus vulgaris [4]),growth inhibition (GI) (Staphylococcus aureus [5]),"MIC (Escherichia coli [8]; ATCC 8739, 24 h) [µg/mL]","MIC (Klebsiella pneumoniae [9]; ATCC 43816, 24 h) [µg/mL]","MIC (Proteus vulgaris [10]; ATCC 13315, 24 h) [µg/mL]","MIC (Staphylococcus aureus [11]; NCTC 13616, 24 h) [µg/mL]","MIC (Bacillus spizizenii [12]; ATCC 6633, 24 h) [µg/mL]","MIC (Bacillus cereus [13]; ATCC 14579, 24 h) [µg/mL]",MBC (Escherichia coli [14]) [µg/mL],MBC (Klebsiella pneumoniae [15]) [µg/mL],MBC (Proteus vulgaris [16]) [µg/mL],MBC (Staphylococcus aureus [17]) [µg/mL],MBC (Bacillus spizizenii [18]) [µg/mL],MBC (Bacillus cereus [19]) [µg/mL],Ki (Cytochrome P450 2A6) [µM],other results
O=Cc1cn(-c2nc(-c3cc4cc(Cl)cc(Cl)c4oc3=O)cs2)nc1-c1ccccc1,41.1,76.3,13.8,Active,Active,Active,Active,120,118,132,115,123,117,240,175,260,175,250,175,0.00307,growth inhibition (GI) (Klebsiella pneumoniae [6]): Active; growth inhibition (GI) (Escherichia coli [7]): Active
O=Cc1cn(-c2nc(-c3cc4ccccc4oc3=O)cs2)nc1-c1ccccc1,> 100,> 100,> 100,–,–,–,inactive,135,150,133,150,132,145,270,225,200,300,260,290,0.013,–
GENTAMICIN,–,–,–,–,–,–,–,–,–,–,–,–,–,–,–,–,–,–,–,–,MIC (Escherichia coli [8]): 2 µg/mL; MIC (Klebsiella pneumoniae [9]): 4 µg/mL; MIC (Proteus vulgaris [10]): 4 µg/mL; MIC (Staphylococcus aureus [11]): 22 µg/mL; MIC (Bacillus spizizenii [12]): 45 µg/mL; MIC (Bacillus cereus [13]): 10 µg/mL; MBC99.9 (Escherichia coli [14]): 8 µg/mL; MBC99.9 (Klebsiella pneumoniae [15]): 16 µg/mL; MBC99.9 (Proteus vulgaris [16]): 8 µg/mL; MBC99.9 (Staphylococcus aureus [17]): 50 µg/mL; MBC99.9 (Bacillus spizizenii [18]): 80 µg/mL; MBC99.9 (Bacillus cereus [19]): 22 µg/mL
O=Cc1cn(-c2nc(-c3cc4cc(Br)ccc4oc3=O)cs2)nc1-c1ccccc1,35,18.2,11,Active,Active,Active,Active,118,117,124,116,125,129,240,175,250,175,250,260,0.00602,growth inhibition (GI) (Klebsiella pneumoniae [6]): Active; growth inhibition (GI) (Escherichia coli [7]): Active; logD at 0.5 h [20]: 3.3
Cc1ccc(-c2nn(-c3nc(-c4cc5ccccc5oc4=O)cs3)cc2C=O)cc1,50.2,69.5,37.4,–,–,–,inactive,132,150,150,150,150,135,260,300,300,300,300,270,0.011,–
CC1(C)S[C@@H]2[C@H](NC(=O)[C@H](N)c3ccccc3)C(=O)N2[C@H]1C(=O)O [AMPICILLIN],–,–,–,–,–,–,–,10,–,–,4,5,4,18,–,–,6,10,8,–,–
